In brackets after ≈: the same amount, converted by molar mass.
Legend:
Format in all cases: functional
Mus musculus [1] = species on record: Mus musculus; experiment: In vitro inhibition of interleukin-2 (IL-2) production induced by stimulating lymphocytes derived from mouse spleens with the […]; conditions: Spleen
In short: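 Compounds added with concanavalin A to the primary culture; supernatants collected at 48 h. IL-2 content measured by growth of IL-2-dependent CTLL cells, read as tritiated thymidine incorporation after 48 h. IC50 determined, with cyclosporin A run in parallel.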

Mus musculus [2] = species on record: Mus musculus; experiment: In vitro efficacy on humoral immune response by Mishell-Dutton assay (MD).
In short: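 Spleen lymphocytes from female OF1 mice (ca. 10 x 10^6) cultured 3 days with sheep erythrocytes (ca. 30 x 10^6) and test compound. Cells then plated on agar with fresh erythrocytes; plaques form by complement lysis. Read-out is the count of antibody-producing plaque-forming cells. Cyclosporin A run in parallel.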

Mus musculus [3] = species on record: Mus musculus; experiment: In vitro efficacy to suppress lymphocyte proliferation as measured by the incorporation of a labeled precursor ([3H]- thymidine) into DNA in Mixed Lymphocyte reaction (MLR).
In short: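 Cells from spleens of female CBA mice aged 8–10 weeks (ca. 5 x 10^5). Compounds made up at 20 mg/mL in 9:1 (v/v) ethanol/Tween 80, then diluted in saline before adding to medium. Four concentrations per compound across 1.8–1000 ng/mL, in triplicate cultures. IC50 is the calculated concentration giving 50% inhibition of proliferation. Cyclosporin A run in parallel as control.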

Row | SMILES | IC50 (Mus musculus [1]) [µg/mL] | IC50 (Mus musculus [2]) [µg/mL] | IC50 (Mus musculus [3]) [µg/mL]
1 | C/C=C/C[C@@H](C)[C@@H](O)[C@H]1C(=O)N[C@@H](CC)C(=O)N(C)CC(=O)N(C)[C@@H](CC(C)C)C(=O)N[C@@H](C(C)C)C(=O)N(C)[C@@H](CC(C)C)C(=O)N[C@@H](C)C(=O)N[C@H](COCCNS(=O)(=O)c2cccc3c(N(C)C)cccc23)C(=O)N(C)[C@@H](CC(C)C)C(=O)N(C)[C@@H](CC(C)C)C(=O)N(C)[C@@H](C(C)C)C(=O)N1C | 0.057 (≈ 0.0381 µM) | 0.048 (≈ 0.0321 µM) | 0.11 (≈ 0.0736 µM)
2 | C/C=C/C[C@@H](C)[C@@H](O)[C@H]1C(=O)N[C@@H](CC)C(=O)N(C)CC(=O)N(C)[C@@H](CC(C)C)C(=O)N[C@@H](C(C)C)C(=O)N(C)[C@@H](CC(C)C)C(=O)N[C@@H](C)C(=O)N2CC(=O)OC[C@@H]2C(=O)N(C)[C@@H](CC(C)C)C(=O)N(C)[C@@H](CC(C)C)C(=O)N(C)[C@@H](C(C)C)C(=O)N1C | 0.024 (≈ 0.0191 µM) |  | 0.167 (≈ 0.133 µM)
3 | C/C=C/C[C@@H](C)[C@@H](O)[C@H]1C(=O)N[C@@H](CC)C(=O)N(C)CC(=O)N(C)[C@@H](CC(C)C)C(=O)N[C@@H](C(C)C)C(=O)N(C)[C@@H](CC(C)C)C(=O)N[C@@H](C)C(=O)N[C@H](COCc2ccccc2)C(=O)N(C)[C@@H](CC(C)C)C(=O)N(C)[C@@H](CC(C)C)C(=O)N(C)[C@@H](C(C)C)C(=O)N1C | 0.095 (≈ 0.0726 µM) | 0.46 (≈ 0.351 µM) | 0.25 (≈ 0.191 µM)
4 | C/C=C/C[C@@H](C)[C@@H](O)[C@H]1C(=O)N[C@@H](CC)C(=O)N(C)CC(=O)N(C)[C@@H](CC(C)C)C(=O)N[C@@H](C(C)C)C(=O)N(C)[C@@H](CC(C)C)C(=O)N[C@@H](C)C(=O)N[C@H](COCCC2OCCO2)C(=O)N(C)[C@@H](CC(C)C)C(=O)N(C)[C@@H](CC(C)C)C(=O)N(C)[C@@H](C(C)C)C(=O)N1C | 0.086 (≈ 0.0652 µM) | 0.105 (≈ 0.0796 µM) | 0.117 (≈ 0.0887 µM)
5 | C=C(CO)COC[C@H]1NC(=O)[C@H](C)NC(=O)[C@H](CC(C)C)N(C)C(=O)[C@H](C(C)C)NC(=O)[C@H](CC(C)C)N(C)C(=O)CN(C)C(=O)[C@H](CC)NC(=O)[C@H]([C@H](O)[C@H](C)C/C=C/C)N(C)C(=O)[C@H](C(C)C)N(C)C(=O)[C@H](CC(C)C)N(C)C(=O)[C@H](CC(C)C)N(C)C1=O | 0.048 (≈ 0.0372 µM) | 0.032 (≈ 0.0248 µM) | < 0.008
6 | C=C(CCl)COC[C@H]1NC(=O)[C@H](C)NC(=O)[C@H](CC(C)C)N(C)C(=O)[C@H](C(C)C)NC(=O)[C@H](CC(C)C)N(C)C(=O)CN(C)C(=O)[C@H](CC)NC(=O)[C@H]([C@H](O)[C@H](C)C/C=C/C)N(C)C(=O)[C@H](C(C)C)N(C)C(=O)[C@H](CC(C)C)N(C)C(=O)[C@H](CC(C)C)N(C)C1=O | > 0.1 | 0.23 (≈ 0.176 µM) | 0.27 (≈ 0.207 µM)
7 | C=C(COC[C@H]1NC(=O)[C@H](C)NC(=O)[C@H](CC(C)C)N(C)C(=O)[C@H](C(C)C)NC(=O)[C@H](CC(C)C)N(C)C(=O)CN(C)C(=O)[C@H](CC)NC(=O)[C@H]([C@H](O)[C@H](C)C/C=C/C)N(C)C(=O)[C@H](C(C)C)N(C)C(=O)[C@H](CC(C)C)N(C)C(=O)[C@H](CC(C)C)N(C)C1=O)CO[Si](C)(C)C(C)(C)C | > 1 | > 1 | 0.45 (≈ 0.321 µM)
8 | C=C1COC[C@@H]2C(=O)N(C)[C@@H](CC(C)C)C(=O)N(C)[C@@H](CC(C)C)C(=O)N(C)[C@@H](C(C)C)C(=O)N(C)[C@@H]([C@H](O)[C@H](C)C/C=C/C)C(=O)N[C@@H](CC)C(=O)N(C)CC(=O)N(C)[C@@H](CC(C)C)C(=O)N[C@@H](C(C)C)C(=O)N(C)[C@@H](CC(C)C)C(=O)N[C@@H](C)C(=O)N2C1 | 0.012 (≈ 0.00944 µM) |  | 0.036 (≈ 0.0283 µM)
9 | C/C=C/C[C@@H](C)[C@@H](O)[C@H]1C(=O)N[C@@H](CC)C(=O)N(C)CC(=O)N(C)[C@@H](CC(C)C)C(=O)N[C@@H](C(C)C)C(=O)N(C)[C@@H](CC(C)C)C(=O)N[C@@H](C)C(=O)N2CC(OCC)OC[C@@H]2C(=O)N(C)[C@@H](CC(C)C)C(=O)N(C)[C@@H](CC(C)C)C(=O)N(C)[C@@H](C(C)C)C(=O)N1C (mixture of isomers) | 0.01 |  | 0.04

Now from value to compound, other results behind:

Row | IC50 (Mus musculus [1]) [µg/mL] | IC50 (Mus musculus [2]) [µg/mL] | SMILES | IC50 (Mus musculus [3]) [µg/mL]
10 | 0.53 (≈ 0.415 µM) | 0.48 (≈ 0.376 µM) | C/C=C/C[C@@H](C)[C@@H](O)[C@H]1C(=O)N[C@@H](CC)C(=O)N(C)CC(=O)N(C)[C@@H](CC(C)C)C(=O)N[C@@H](C(C)C)C(=O)N(C)[C@@H](CC(C)C)C(=O)N[C@@H](C)C(=O)N[C@H](COCC(=O)O)C(=O)N(C)[C@@H](CC(C)C)C(=O)N(C)[C@@H](CC(C)C)C(=O)N(C)[C@@H](C(C)C)C(=O)N1C | 0.44 (≈ 0.345 µM)
11 | 0.024 (≈ 0.0195 µM) | < 0.01 | C/C=C/C[C@@H](C)[C@@H](O)[C@H]1C(=O)N[C@@H](CC)C(=O)N(C)CC(=O)N(C)[C@@H](CC(C)C)C(=O)N[C@@H](C(C)C)C(=O)N(C)[C@@H](CC(C)C)C(=O)N[C@@H](C)C(=O)N[C@H](COC)C(=O)N(C)[C@@H](CC(C)C)C(=O)N(C)[C@@H](CC(C)C)C(=O)N(C)[C@@H](C(C)C)C(=O)N1C | < 0.008
12 | 0.1 (≈ 0.0759 µM) | 0.016 (≈ 0.0122 µM) | C=C(COC[C@H]1NC(=O)[C@H](C)NC(=O)[C@H](CC(C)C)N(C)C(=O)[C@H](C(C)C)NC(=O)[C@H](CC(C)C)N(C)C(=O)CN(C)C(=O)[C@H](CC)NC(=O)[C@H]([C@H](O)[C@H](C)C/C=C/C)N(C)C(=O)[C@H](C(C)C)N(C)C(=O)[C@H](CC(C)C)N(C)C(=O)[C@H](CC(C)C)N(C)C1=O)C(=O)OC | 0.04 (≈ 0.0304 µM)
13 | 0.115 (≈ 0.0914 µM) | 0.032 (≈ 0.0254 µM) | C=CCOC[C@H]1NC(=O)[C@H](C)NC(=O)[C@H](CC(C)C)N(C)C(=O)[C@H](C(C)C)NC(=O)[C@H](CC(C)C)N(C)C(=O)CN(C)C(=O)[C@H](CC)NC(=O)[C@H]([C@H](O)[C@H](C)C/C=C/C)N(C)C(=O)[C@H](C(C)C)N(C)C(=O)[C@H](CC(C)C)N(C)C(=O)[C@H](CC(C)C)N(C)C1=O | 0.088 (≈ 0.0699 µM)
14 | 0.012 (≈ 0.0092 µM) | 0.028 (≈ 0.0215 µM) | C/C=C/C[C@@H](C)[C@@H](O)[C@H]1C(=O)N[C@@H](CC)C(=O)N(C)CC(=O)N(C)[C@@H](CC(C)C)C(=O)N[C@@H](C(C)C)C(=O)N(C)[C@@H](CC(C)C)C(=O)N[C@@H](C)C(=O)N[C@H](COCCOC(C)=O)C(=O)N(C)[C@@H](CC(C)C)C(=O)N(C)[C@@H](CC(C)C)C(=O)N(C)[C@@H](C(C)C)C(=O)N1C | 0.018 (≈ 0.0138 µM)
15 | 0.38 (≈ 0.301 µM) | 0.095 (≈ 0.0753 µM) | C/C=C/C[C@@H](C)[C@@H](O)[C@H]1C(=O)N[C@@H](CC)C(=O)N(C)CC(=O)N(C)[C@@H](CC(C)C)C(=O)N[C@@H](C(C)C)C(=O)N(C)[C@@H](CC(C)C)C(=O)N[C@@H](C)C(=O)N[C@H](COCCN)C(=O)N(C)[C@@H](CC(C)C)C(=O)N(C)[C@@H](CC(C)C)C(=O)N(C)[C@@H](C(C)C)C(=O)N1C | 0.22 (≈ 0.174 µM)
16 | 0.09 (≈ 0.0716 µM) | 0.036 (≈ 0.0286 µM) | C#CCOC[C@H]1NC(=O)[C@H](C)NC(=O)[C@H](CC(C)C)N(C)C(=O)[C@H](C(C)C)NC(=O)[C@H](CC(C)C)N(C)C(=O)CN(C)C(=O)[C@H](CC)NC(=O)[C@H]([C@H](O)[C@H](C)C/C=C/C)N(C)C(=O)[C@H](C(C)C)N(C)C(=O)[C@H](CC(C)C)N(C)C(=O)[C@H](CC(C)C)N(C)C1=O | 0.072 (≈ 0.0573 µM)
17 | 0.07 (≈ 0.0549 µM) | 0.063 (≈ 0.0494 µM) | C/C=C/C[C@@H](C)[C@@H](O)[C@H]1C(=O)N[C@@H](CC)C(=O)N(C)CC(=O)N(C)[C@@H](CC(C)C)C(=O)N[C@@H](C(C)C)C(=O)N(C)[C@@H](CC(C)C)C(=O)N[C@@H](C)C(=O)N[C@H](COCC(N)=O)C(=O)N(C)[C@@H](CC(C)C)C(=O)N(C)[C@@H](CC(C)C)C(=O)N(C)[C@@H](C(C)C)C(=O)N1C | 0.064 (≈ 0.0502 µM)

From ChEMBL document CHEMBL1128374, “Preparation and in vitro activities of ethers of [D-serine]8-cyclosporin” (J Med Chem, 1995)
